In the RNAGym collection of RNA variant scans (doi:10.1126/science.aae0568):
This sample holds only a part of the variants without activity.

B1: tRNA (parent)
chain: GUUCCGUUGGCGUAAUGGUAACGCGUCUCCCUCCUAAGGAGAAGACUGCGGGUUCGAGUCCCGUACGGAACG

Variants of: B1
Test: yeast fitness relative to wild type (ratio to wild type); higher = fitter; tRNA-Arg(CCU), competitive growth, 37 C, YPD
Method in brief: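 Gene amplicons from the start population and from each of six end populations were read by 100-nucleotide paired-end sequencing. Those end populations came from pooled Saccharomyces cerevisiae strains carrying tRNA-Arg(CCU) gene variants at the native locus, competed in YPD at 37°C for 24 hours. Fitness relative to wild type was worked out from changes in genotype frequencies. Genotypes needed ≥ 100 starting reads, and estimates < 0.5 were set to 0.5.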

Variant	yeast fitness
U7C C29G C49U	0.712
U7C A37C C61G	≤ 0.5
U7G C11G C34U G41A A65C C66U	≤ 0.5
U7G A37U G50C	≤ 0.5
U7G A14U U26A C61A	≤ 0.5
U7C U59C	0.846
U7C G18C C61U	≤ 0.5
U7G A21C G44C	0.545
U7C A15G C27U C29U	≤ 0.5
U7G C27U C33U C66U	≤ 0.5
U7G A40C C55G	0.591
U7G A69C	0.851
U7G C61U G68A	0.533
U7C U28A C31U C55G C66U	≤ 0.5
U7C G12A A20C A21G C24A C27A A36C	≤ 0.5
U7C A15C	0.639
U7C G68C	0.876
U7C G67A	0.863
U7C G67U	0.847
U7G C33U A42C A43C C49U A69U	≤ 0.5
U7C G23C	0.671
U7G C24G A65U C66U	≤ 0.5
U7C C30A C60A	≤ 0.5
U7C U16C A21U C22A C49U G50C A69U	≤ 0.5

Variant	yeast fitness
U7C G48C G67C	≤ 0.5
U7C C49U G56A A65C	0.607
U7C A21C C34G U35G G44C C61G	0.636
U7C G48A U54A C55G A65U	≤ 0.5
U7C A20U A36G A40U	≤ 0.5
U7C A21C C34A U35G G44C C61G	≤ 0.5
U7C A37U	0.625
U7C C31U U32G	0.542
U7C U26C C49U	≤ 0.5
U7C C24G A65C	≤ 0.5
U7C G41A A42C G50C C62U	≤ 0.5
U7G C27U A57C A70U	≤ 0.5
U7G A20U C46G A57U A69C	0.623
U7C C33G U59C	0.59
U7A U53A A65C A70G	≤ 0.5
U7G C11G C34U G41A C49U	≤ 0.5
U7A U35C A42G C60U	0.561
U7G C29U	0.775
U7A U53A A69C	0.545
U7G C22A U64C A70C	≤ 0.5
U7C U26C	0.866
U7G A15U C62U C66A	≤ 0.5
U7C C33U U53C	0.599
U7C G12C U32A G39A C49G	0.602

Variant	yeast fitness
U7C A65U A69C	0.532
U7C C27U C33G C34G G44A G50A G52A	≤ 0.5
U7C G41A A42C G50C G63A A70G	0.555
U7C G18A C31A G56C	≤ 0.5
U7G C27A C29U A40U	≤ 0.5
U7C C11U C34A A45C G68A	≤ 0.5
U7C C31G C34U C55U G58A C61U G68C	≤ 0.5
U7C U28A G48C C62U A70C	≤ 0.5
U7A U16C A21U U26A C46U C60U	0.55
U7C U19C U26C C34U G52A U59A G63C	≤ 0.5
U7C A14G C29U C31U C33U C55U	≤ 0.5
U7C C29U C46U A65U	≤ 0.5
U7C U53A G56C G63A	≤ 0.5
U7C U47G	≤ 0.5
U7G C24A C27A	≤ 0.5
U7C U13A C24U G51A U59A A65C	0.642
U7C G9C A20G G41A	≤ 0.5
U7G C22A	0.653
U7G C22G	0.726
U7C G10A G50C	≤ 0.5
U7C U47C U54C C55G	≤ 0.5
U7A U54A	0.506
U7G C30A C62A	≤ 0.5
U7C G56C	0.692

Variant	yeast fitness
U7C G56A	0.977
U7A U53A	≤ 0.5
U7C A37G C55A G58C	≤ 0.5
U7C C34G G39C A42G C46G C61G	0.538
U7C G38C C49A	0.618
U7G A43G	0.806
U7G A43U	0.914
U7G C46U	0.987
U7C A69C	0.921
U7C A69G	0.817
U7G C11G C33G G56C C62G	≤ 0.5
U7C G10C A43C	0.549
U7A U16C G17A C29U C31A C55A	≤ 0.5
U7C A45U	0.837
U7C A45C	0.761
U7C C24U C30G A45C C61G	≤ 0.5
U7G A14G C22U G38A C55A	0.555
U7C G51A C62G A65G	≤ 0.5
U7C G41A A42C G50C A65U	≤ 0.5
U7C G41A A42C G50C A65C	≤ 0.5
U7C A14G C29U C31U C33U	0.592
U7G C34G A43U	0.661
U7G C27A A36C A42U U64G	0.528
U7A U64C	0.829

Variant	yeast fitness
U7C A20C	0.844
U7C A14C A65C	0.533
U7C C31U G52A	≤ 0.5
U7C A21U A36U A37C	≤ 0.5
U7C U64C	0.88
U7G A20U	0.742
U7C G10A C30G A37C	0.554
U7C G18A C22G C62U A70G	≤ 0.5
U7G A45C C49U	0.508
U7C U32G C33G U59C	≤ 0.5
U7C G12A A45C C49U C61G A65C	≤ 0.5
U7C A14G U19G C29G C49A G52C	≤ 0.5
U7G C22U G52A C55U	≤ 0.5
U7G C49U	0.957
U7G C49G	0.729
U7C U32G G56U	≤ 0.5
U7G C11G C34U A37U C46A G51A	≤ 0.5
U7C A36G A43U C62G	0.603
U7C G48A A69C	0.695
U7G A20U C46G	0.562
U7C A37G A42C C49G C66G A70U	≤ 0.5
U7C A14C G63C	0.573
U7G A14C C30G C66U	≤ 0.5
U7C C11A G67U	≤ 0.5

Variant	yeast fitness
U7C C11G C24U G48A G63A	≤ 0.5
U7G C11U U16A	0.518
U7A U19A C29A G68C	≤ 0.5
U7C C24G C31A	≤ 0.5
U7C A43C C49A G56A	≤ 0.5
U7C G23A C33G	≤ 0.5
U7C A40U A42U U54A	0.661
U7C G41A A42C G50C G52A A70G	≤ 0.5
U7G C30U G38A G50A U59C	≤ 0.5
U7C C27G	0.696
U7C C27A	0.894
U7C G39A	0.913
U7C G12A U13G A14C U35C C49U	≤ 0.5
U7A U19G G58A	≤ 0.5
U7C A20U C34G A36C C55U A65U	≤ 0.5
U7C U16G U28A C49G A57C G67U	≤ 0.5
U7C U16A G41C	0.613
U7A U19G A21U G67A	≤ 0.5
U7G C11U G12C C33U G63C G68U	≤ 0.5
U7G A37G C55G	≤ 0.5
U7C U19G G51A U59A C66A	≤ 0.5
U7G A21U C30U A40C	≤ 0.5
U7G C30A A69C	0.798
U7G C11G C34U G41A C46U	≤ 0.5

Variant	yeast fitness
U7C G18A C22G	0.586
U7A U19C A43G C60G	≤ 0.5
U7G C29U U47G	≤ 0.5
U7G A21U C29A C55A A69U	≤ 0.5
U7C A42G	0.716
U7G C24A C46G U59C C62G	≤ 0.5
U7G G9A A20U C31G C34U G67U	≤ 0.5
U7G C27G A40U G58C	≤ 0.5
U7C C24U U54A	≤ 0.5
U7G A14G C22U G38A C55A G67A	≤ 0.5
U7C C34U	0.699
U7A U59A	0.778
U7A U59C	0.662
U7C C34U C66U	≤ 0.5
U7C C29G A45C C62G A65C	≤ 0.5
U7C G48C C62U	0.548
U7C A21C C31A	≤ 0.5
U7C C33U C49U U53C	0.539
U7G A43G C46G G63A	≤ 0.5
U7C A20G C61U	0.587
U7G A14U C30A	≤ 0.5
U7G C30U G38A C60U	0.582
U7G A42C G44C A65C	1.08
